C2C12 statin: suppression of simvastatin myotoxicity | C2C12 myotubes + simvastatin, ATP luminescence, 48 h; scaled: DMSO 0, geranylgeraniol control 100 | rescue of ATP level, % at 7.49 µM | actives 0.78% (n = 330,000);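 active means mean ATP rescue above about 67%, or every replicate alone reaching that limit, limit read from the data, passing the limit was not always enough; inconclusive means no clear call, values can overlap the other calls; inactive means mean under the limit and some replicate under it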;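 further: myotubes were challenged with 10 µM simvastatin during compound exposure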
SR-BI DiI inh: mouse SR-BI HDL lipid transfer inhibition; Q61009; ldlA[mSR-BI] CHO cells, DiI-HDL uptake fluorescence, 3 h; inhibition, % at 12.5 µM; actives 0.96% (n = 320,000); AID 488896;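 active means mean replicate inhibition of at least 70% and a set share of replicates each scoring 70 or more; inconclusive means meets just one of the two criteria; inactive means fails both criteria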;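 further: 0% = median of neutral control wells and 100% = median of positive control wells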
Target sequence (Q61009 whole entry, looked up): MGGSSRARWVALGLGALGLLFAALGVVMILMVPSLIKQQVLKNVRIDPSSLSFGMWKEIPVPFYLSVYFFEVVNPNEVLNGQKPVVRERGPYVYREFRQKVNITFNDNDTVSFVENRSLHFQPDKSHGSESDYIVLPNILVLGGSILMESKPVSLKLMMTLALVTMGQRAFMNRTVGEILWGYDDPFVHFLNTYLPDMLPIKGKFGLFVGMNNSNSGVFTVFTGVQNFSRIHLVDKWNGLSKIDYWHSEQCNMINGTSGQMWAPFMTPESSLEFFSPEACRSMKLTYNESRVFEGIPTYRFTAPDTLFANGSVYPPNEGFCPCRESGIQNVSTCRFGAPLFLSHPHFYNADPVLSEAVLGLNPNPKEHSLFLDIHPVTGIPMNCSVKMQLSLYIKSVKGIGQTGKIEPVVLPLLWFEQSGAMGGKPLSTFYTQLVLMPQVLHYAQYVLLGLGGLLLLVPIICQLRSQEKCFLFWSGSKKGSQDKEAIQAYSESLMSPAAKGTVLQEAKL
Vif inh: blocks HIV Vif function; HEK293T cells, Vif self-association by quenched fluorescence, imaging, 24 h; inhibition, % at 7.49 µM; actives 0.35% (n = 340,000); AID 602346; in the data active means inhibition above about 50%, passing the limit was not always enough; inconclusive means no clear call, values can overlap the other calls; inactive means below about 31%
SR-BI uptake up: activators of SR-BI mediated HDL lipid uptake; activation, % at 12.5 µM; actives 0.096% (n = 320,000); AID 504775; CHO ldlA[mSR-BI] cells, DiI-HDL uptake fluorescence, 3 h; 100 = double the neutral-control signal;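 active means mean replicate activation of at least 60% and every replicate at or above 60%; inconclusive means mean or all-replicate condition met, but not both; inactive means mean below 60% and not all replicates reaching 60%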;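 further: 0% = median plate neutral-control signal and 100% = twice that signal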
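material = CHO ldlA[mSR-BI] cells | medium = Ham's F12 with 0.5% BSA, HEPES 25 mM, pH 7.4 | reagent = fluorescent DiI-HDL, 10 µg/mL final | compound dosing = single-point compound dose | incubation = 3 h, 37 °C | measured by = bottom-read fluorescence, 550/595 nm | measure = HDL uptake via cellular fluorescence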
DiI quencher: DiI fluorescence quenching in cell-free counter-screen. shares compounds with SR-BI DiI inh. actives 20% (n = 470). AC50, µM (series often up to 35 µM), for the others: top-dose activity change, negative = quenching. AID 540326. cell-free DiI-HDL fluorescence quenching, 30 min;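 active means quenching, a falling signal, with AC50 below a set limit tied to the top valid dose, actives reach about 32 µM in these data; inconclusive means no clear call, values can overlap the other calls; inactive means rising signal, and the rest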
* hit, by the source's call; ? = inconclusive; · = not tested or not shown. This is a sample that favours compounds with a hit; in the whole collection about 1.7% have one here.

SMILES	C2C12 statin	SR-BI DiI inh	Vif inh	SR-BI uptake up	DiI quencher
O=C(CC1SC(N2CCCCC2)=NC1=O)Nc1cccc(C(=O)NCc2ccc(F)cc2)c1 (configuration not stated)	12.7	27.5	-11.1	-27.5	·
CCOC(=O)c1c(C)n(-c2ccc(C)cc2)c2c(CC(C)=O)c(Br)c(OC)c(O)c12	·	72.9*	4.6	-72.9	-0.4%
COc1cc2c(C#CCCCO)c(-c3ccsc3)oc(=O)c2cc1OC	-98.8	?	-20.4	-73.5	-2.8%
CC1CN(c2oc(COc3ccc(Cl)cc3Cl)nc2C#N)CC(C)O1 (configuration not stated)	·	80.9*	-12.6	-80.9	1.0%
CCC(=O)Nc1ccc2c(c1)C(=O)N(C)[C@@H]1CC[C@@H](CC(=O)N3CCCCC3)O[C@H]1CO2	-4.4	·	·	·	·
CO[C@@H]1CN(C)C(=O)c2ccc(NC(=O)c3ccccn3)cc2OC[C@@H](C)N(C(=O)Nc2ccccc2Cl)C[C@H]1C	-13.6	·	·	·	·
CO[C@H]1CN(C)C(=O)c2ccc(NC(=O)C3CC3)cc2OC[C@@H](C)NC[C@@H]1C	4.1	·	·	·	·
CCc1ccc(OCC(=O)Nc2ccc(N3CCN(C(=O)c4ccccc4)CC3)cc2)cc1	-2.6	45.0	-11.6	-45.0	·
O=C(O)c1cc(-c2ccc3c(c2)OCCO3)n[nH]1	-3.7	-9.0	0.2	9.0	·
CC1=NN(c2nc(-c3ccc(C)cc3)cs2)C(=O)C1N=Nc1ccc2ccccc2c1 (configuration not stated)	·	7.8	1.4	-7.8	·
COc1ccc(S(=O)(=O)N(C)C[C@@H]2Oc3ccc(NS(=O)(=O)c4c(C)noc4C)cc3CC(=O)N([C@H](C)CO)C[C@H]2C)cc1	-12.1	·	·	·	·
CCCCc1nnc(NC(=O)c2ccc(OCc3c(C)noc3C)cc2)s1	-1.4	75.3*	-3.5	-75.3	2.7%
COc1ccc(-c2ccc3c(c2)O[C@H](CN(C)C(=O)Nc2ccccc2F)[C@H](C)CN([C@@H](C)CO)S3(=O)=O)cc1	13.9	·	·	·	·
CC(=O)NC[C@@H]1[C@H](c2ccc(C3=CCCC3)cc2)[C@H](CO)N1C(=O)NC(C)C	4.4	·	·	·	·
C[C@@H]1COC(=O)[C@H](NC(=O)OCC2c3ccccc3-c3ccccc32)C/C=C\C[C@@H](CC(=O)N[C@H](CO)Cc2ccccc2)C(=O)N1	-28.3	80.6*	-0.4	-80.6	-9.0%
C/C=C/c1cnc2c(c1)C(=O)N([C@H](C)CO)C[C@@H](C)[C@H](CN(C)C(=O)C1CCC1)O2	-7.8	·	·	·	·
N#Cc1ccc(C(=O)N2CCC3CC2c2cc(-c4ccc(F)cc4)ccc23)cc1 (configuration not stated)	7.9	35.8	-3.4	-35.8	-2.7%
C[C@@H]1CN([C@H](C)CO)C(=O)c2cc(N(C)C)ccc2O[C@H]1CN(C)Cc1ccc(Cl)c(Cl)c1	50.7	·	·	·	·

Compound activity from PubChem.
